ChEMBL document CHEMBL4699666, “Cyclic Peptidyl Inhibitors against CAL/CFTR Interaction for Treatment of Cystic Fibrosis” (J Med Chem, 2020)
Active and inactive are the calls of the source. No cut-off for these calls is given here. Positions of bridges follow the written chain, without caps; N, C: chain ends. Non-standard residues stand in square brackets, D forms with d. Residues, ends and D or L forms follow the SMILES beside them. 2Nal = N[C@@H](Cc1ccc2ccccc2c1)C(=O)O; Bta = N[C@@H](Cc1csc2ccccc12)C(=O)O; Pen = CC(C)(S)[C@H](N)C(=O)O; Tle = CC(C)(C)[C@H](N)C(=O)O; Pip = O=C(O)[C@@H]1CCCCN1

Legend:
[1] = Drug metabolism in human HCT-116 cells assessed as formation of (2S)-2-[[(2S)-2-[[(2S,3R)-2-[[(2R)-2-[[(2S)-1-[(2S)-2-[[(2S)-2-[[(2S)-2-[[(2S)-2-[[(2R)-2-[[(2R)-2-acetamido-3-sulfanyl-propanoyl]amino]-5-guanidino-pentanoyl]amino]-5-guanidino-pentanoyl]amino]-5-guanidino-pentanoyl]amino]-3-(2-naphthyl)propanoyl]amino]-3-(benzothiophen-3-yl)propanoyl]piperidine-2-carbonyl]amino]-3-methyl-3-sulfanyl-butanoyl]amino]-3-hydroxy-butanoyl]amino]-5-guanidino-pentanoyl]amino]-3,3-dimethyl-butanoic acid at 5 uM incubated for 4 to 24 hrs by MALDI-TOF-TOF mass spectrometry; assay type: ADME, cell-based; settings: hct-116, 5 µM, time 4-24 hrs
Summary of the method: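 HCT116 spheroids (7,000 cells seeded on agarose, grown 12 days) were exposed to 5 μM cyclic peptide for 4 or 24 h. They were washed, gelatin-embedded and cut into 16 μm sections. Positive-ion MALDI-TOF-TOF imaging (m/z 360–1400) gave heatmaps, scaled to the most intense signal, for intact peptide and about 20 possible proteolytic fragments.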

[2] = Toxicity in human CFBE41o- cells assessed as reduction in cell viability up to 50 uM incubated for 72 hrs by MTT assay; assay type: cell-based
Summary of the method: (§1)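 CFBE41o-, HCT116 or H358 cells were seeded at 5 × 10^3 per well and the next day exposed for 72 h at 37 °C to serial dilutions of peptide in DPBS at constant 0.5% DMSO. MTT was added for 4 h, formazan was solubilized with SDS-HCl overnight and absorbance read at 565 nm. Viability was expressed relative to 0.5% DMSO controls (100%); n = 3.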

[3] = test system: HCT-116; test: Toxicity in human HCT-116 cells assessed as reduction in cell viability up to 50 uM incubated for 72 hrs by MTT assay; assay type: cell-based; settings: hct-116, 72 h; summary of the method: as §1
[4] = test system: NCI-H358; test: Toxicity in human NCI-H358 cells assessed as reduction in cell viability up to 50 uM incubated for 72 hrs by MTT assay; assay type: cell-based; settings: nci-h358, 72 h; summary of the method: as §1
[5] = test system: Epithelial cell; test: Inhibition of CAL and CFTR F508del mutant interaction in human CF-HBE cells isolated from patient with F508del mutation assessed as increase in short-circuit current incubated for 24 hrs in presence of 5 uM VX-661 by relative to VX-661 alone; assay type: cell-based
Summary of the method: (§2)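 Primary bronchial epithelia from F508del/F508del donors (three donors) were grown at air/liquid interface and given corrector (5 μM VX-661) or none. After 24 h, peptide or DMSO was applied apically in Hank's solution for 1 h, then removed, and cells were kept a further 24 h. Ussing chambers used Ringer's with a low-chloride apical side. Isc changes were read after forskolin (10 μM) activation and Inh-172 inhibition; n = 5 filters.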

[6] = Drug uptake in human HeLa cells assessed as absolute cytosolic entry efficiency at 5 uM incubated for 2 hrs by flow cytometry; assay type: ADME, subcellular, Cytoplasm
[7] = biological target: T1, Golgi-associated PDZ and coiled-coil motif-containing protein (Homo sapiens, UniProt Q9HD26); test: Binding affinity to C-terminal His6 tagged CAL PDZ domain (unknown origin) expressed in Escherichia coli BL21 incubated for 1 hr using FAM-22 probe by fluorescence polarization based competition assay
[8] = Drug uptake in human HeLa cells at 5 uM incubated for 2 hrs by flow cytometry relative to CPP9; assay type: ADME, cell-based
Summary of the method: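 Naphthofluorescein-labelled cyclic peptides (5 μM final, 0.5% DMSO, in DMEM with 10% FBS) were applied to HeLa cells, seeded the day before at 15 × 10^4 per well, for 2 h at 37 °C. Cells were washed with cold DPBS, trypsinized and analysed by flow cytometry. Mean fluorescence was expressed as % of CPP9; n = 3.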

[9] = Half life in 25% human serum at 100 uM incubated for 24 hrs at 37 degC by HPLC analysis; assay type: ADME, cell-free
Summary of the method: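 Human serum diluted 1:4 in DPBS was pre-warmed to 37 °C, and peptide (100 μM final) was incubated in it at 37 °C. At each time point, aliquots were deproteinized with 15% TCA in MeOH plus MeCN for 24 h at 4 °C and centrifuged. Supernatants were analysed by reversed-phase HPLC, reading at 214 nm, for intact peptide remaining.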

[10] = biological target: T2, Na(+)/H(+) exchange regulatory cofactor NHE-RF1 (Homo sapiens, UniProt O14745); test: Binding affinity to NHERF1 PDZ1 domain (unknown origin) expressed in Escherichia coli BL21 incubated for 1 hr by fluorescence polarization based competition assay
T2 sequence (O14745 whole entry): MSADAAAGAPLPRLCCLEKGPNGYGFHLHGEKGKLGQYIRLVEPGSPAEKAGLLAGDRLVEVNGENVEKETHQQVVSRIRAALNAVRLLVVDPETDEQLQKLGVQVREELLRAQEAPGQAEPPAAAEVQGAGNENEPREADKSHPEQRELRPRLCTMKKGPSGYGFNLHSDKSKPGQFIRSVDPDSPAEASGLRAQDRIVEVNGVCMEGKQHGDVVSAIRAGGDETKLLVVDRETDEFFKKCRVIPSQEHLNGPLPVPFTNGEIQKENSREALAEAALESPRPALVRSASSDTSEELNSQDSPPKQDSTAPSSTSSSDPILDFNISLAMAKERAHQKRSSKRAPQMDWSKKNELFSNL
Summary of the method: (§3)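 CAL, NHERF1 and NHERF2 PDZ domains carried a C-terminal His6 tag, were expressed in E. coli BL21 (0.1 mM IPTG, 16 h at 18 °C) and purified on Ni-NTA. For direct binding, 50 nM fluorescein-labelled peptide was titrated with PDZ protein (0–2.5 μM CAL; 0–25 μM NHERF1/2) in PBS pH 7.4 with 0.01% Triton X-100 and 2 mM TCEP for 1 h at room temperature. Fluorescence polarization gave KD; n = 3.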

[11] = biological target: T3, Na(+)/H(+) exchange regulatory cofactor NHE-RF2 (Homo sapiens, UniProt Q15599); test: Binding affinity to NHERF2 PDZ1 domain (unknown origin) expressed in Escherichia coli BL21 incubated for 1 hr by fluorescence polarization based competition assay; summary of the method: as §3
T3 sequence (Q15599 whole entry, the tested form may be a part): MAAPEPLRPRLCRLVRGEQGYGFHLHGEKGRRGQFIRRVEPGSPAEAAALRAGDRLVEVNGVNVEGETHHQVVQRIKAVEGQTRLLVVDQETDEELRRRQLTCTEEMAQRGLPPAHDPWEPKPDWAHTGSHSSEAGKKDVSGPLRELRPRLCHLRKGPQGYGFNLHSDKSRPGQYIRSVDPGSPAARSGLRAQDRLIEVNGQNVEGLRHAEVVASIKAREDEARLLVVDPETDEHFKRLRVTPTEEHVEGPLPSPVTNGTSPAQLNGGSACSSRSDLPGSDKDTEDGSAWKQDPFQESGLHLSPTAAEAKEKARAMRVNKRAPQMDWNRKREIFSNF

[12] = biological target: T3, Na(+)/H(+) exchange regulatory cofactor NHE-RF2; test: Binding affinity to NHERF2 PDZ2 domain (unknown origin) expressed in Escherichia coli BL21 incubated for 1 hr by fluorescence polarization based competition assay
[13] = species: Homo sapiens; test: Selectivity index, ratio of Kd for binding affinity to NHERF1 PDZ1 domain (unknown origin) expressed in Escherichia coli BL21 to Kd for binding affinity to C-terminal His6 tagged CAL PDZ domain (unknown origin) expressed in Escherichia coli BL21; summary of the method: as §3
[14] = species: Homo sapiens; test: Selectivity index, ratio of Kd for binding affinity to NHERF2 PDZ1 domain (unknown origin) expressed in Escherichia coli BL21 to Kd for binding affinity to C-terminal His6 tagged CAL PDZ domain (unknown origin) expressed in Escherichia coli BL21; summary of the method: as §3
[15] = biological target: T1, Golgi-associated PDZ and coiled-coil motif-containing protein; test: Binding affinity to C-terminal His6 tagged CAL PDZ domain (unknown origin) expressed in Escherichia coli BL21 incubated for 1 hr by fluorescence polarization assay
[16] = test system: Cystic fibrosis transmembrane conductance regulator (Homo sapiens), P13569 [F508del]; test: Corrector activity at CFTR F508del mutant in human CF-HBE cells isolated from patient with F508del mutation assessed as increase in short-circuit current at 5 uM incubated for 24 hrs; assay type: cell-based; settings: Epithelial cell, filed as activator; summary of the method: as §2
Cystic fibrosis transmembrane conductance regulator (Homo sapiens), P13569 [F508del], sequence (P13569 as listed by the source): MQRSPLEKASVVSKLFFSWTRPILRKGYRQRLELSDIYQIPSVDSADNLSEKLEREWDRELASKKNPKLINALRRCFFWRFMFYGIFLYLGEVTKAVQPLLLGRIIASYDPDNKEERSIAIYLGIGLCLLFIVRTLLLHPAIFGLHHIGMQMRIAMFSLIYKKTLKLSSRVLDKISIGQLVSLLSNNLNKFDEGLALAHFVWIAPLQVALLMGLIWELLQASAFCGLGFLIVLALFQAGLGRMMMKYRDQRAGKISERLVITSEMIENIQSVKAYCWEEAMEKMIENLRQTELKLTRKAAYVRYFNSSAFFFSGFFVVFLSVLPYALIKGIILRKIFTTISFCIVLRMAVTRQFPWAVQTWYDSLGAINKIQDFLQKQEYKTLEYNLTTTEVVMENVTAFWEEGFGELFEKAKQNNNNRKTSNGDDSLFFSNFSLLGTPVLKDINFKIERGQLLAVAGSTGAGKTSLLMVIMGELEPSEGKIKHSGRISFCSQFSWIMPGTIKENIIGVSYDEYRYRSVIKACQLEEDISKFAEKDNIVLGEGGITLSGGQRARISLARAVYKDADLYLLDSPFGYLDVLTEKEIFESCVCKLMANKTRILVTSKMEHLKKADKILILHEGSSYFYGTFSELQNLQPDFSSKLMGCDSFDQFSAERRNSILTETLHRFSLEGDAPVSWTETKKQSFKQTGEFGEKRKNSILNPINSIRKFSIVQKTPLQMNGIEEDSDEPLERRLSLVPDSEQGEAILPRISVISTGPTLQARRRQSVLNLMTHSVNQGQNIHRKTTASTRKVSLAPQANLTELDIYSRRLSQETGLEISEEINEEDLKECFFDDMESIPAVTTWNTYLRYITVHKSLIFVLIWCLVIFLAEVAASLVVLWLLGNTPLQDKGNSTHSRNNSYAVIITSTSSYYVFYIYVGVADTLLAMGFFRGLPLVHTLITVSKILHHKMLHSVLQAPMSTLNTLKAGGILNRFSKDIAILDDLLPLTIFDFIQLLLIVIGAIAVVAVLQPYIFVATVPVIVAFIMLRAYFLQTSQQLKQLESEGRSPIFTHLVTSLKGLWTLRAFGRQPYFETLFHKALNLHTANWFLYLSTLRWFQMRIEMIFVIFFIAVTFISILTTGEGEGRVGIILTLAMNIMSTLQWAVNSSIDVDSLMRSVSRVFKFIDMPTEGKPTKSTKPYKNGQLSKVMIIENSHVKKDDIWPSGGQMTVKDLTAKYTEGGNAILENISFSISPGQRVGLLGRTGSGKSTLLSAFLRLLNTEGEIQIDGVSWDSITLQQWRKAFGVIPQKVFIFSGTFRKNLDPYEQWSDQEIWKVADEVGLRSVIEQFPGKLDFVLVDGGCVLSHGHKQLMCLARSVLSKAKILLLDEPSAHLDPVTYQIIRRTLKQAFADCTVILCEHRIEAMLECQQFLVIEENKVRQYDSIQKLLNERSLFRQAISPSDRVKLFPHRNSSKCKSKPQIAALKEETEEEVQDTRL

[17] = test system: Epithelial cell; test: Inhibition of CAL and CFTR F508del mutant interaction in human CF-HBE cells isolated from patient with F508del mutation assessed as increase in short-circuit current at 100 nM incubated for 24 hrs in presence of 5 uM VX-809 by relative to VX-809 alone; assay type: cell-based; settings: time 2.0 hrs, in the assay text read “incubated for 2 hrs” for “incubated for 24 hrs”
Summary of the method: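 Primary F508del-homozygous bronchial epithelia from one donor, grown at air/liquid interface, were treated with 5 μM VX-809 for 48 h, then with 100 nM peptide for 2 h. Short-circuit current was measured in an Ussing chamber and scaled to VX-809 alone (100%). Results are 2–3 replicates per condition.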

CC(=O)N[C@H]1CSSC(C)(C)[C@@H](C(=O)N[C@H](C(=O)N[C@@H](CCCNC(=N)N)C(=O)N[C@H](C(=O)O)C(C)(C)C)[C@@H](C)O)NC(=O)[C@@H]2CCCCN2C(=O)[C@H](Cc2csc3ccccc23)NC(=O)[C@H](Cc2ccc3ccccc3c2)NC(=O)[C@H](CCCNC(=N)N)NC(=O)[C@H](CCCNC(=N)N)NC(=O)[C@@H](CCCNC(=N)N)NC1=O (Ac-C[dR]RR[2Nal][Bta][Pip][Pen]TR[Tle]-OH; disulfide 1-8)
Drug metabolism [1]: Metabolite_Detected
Activity [2]: Non-Toxic
Activity [3]: Non-Toxic
Activity [4]: Non-Toxic
conc. at maximal effect [5]: 100 nM
inhibition [5]: Dose-dependent effect

N=C(N)NCCC[C@@H]1NC(=O)[C@H](Cc2ccc3ccccc3c2)NC(=O)[C@@H](Cc2ccccc2)NC(=O)[C@H](CCC(N)=O)NC(=O)[C@@H](CCCNC(=N)N)NC(=O)[C@H](CCCNC(=N)N)NC(=O)[C@@H](CCCNC(=N)N)NC1=O (cyclo([2Nal]R[dR]R[dR]Q[dF]))
Drug uptake [6]: 62%

CC(=O)N[C@@H](CS)C(=O)N[C@H](CCCNC(=N)N)C(=O)N[C@@H](CCCNC(=N)N)C(=O)N[C@@H](CCCNC(=N)N)C(=O)N[C@@H](Cc1ccc2ccccc2c1)C(=O)N[C@@H](Cc1csc2ccccc12)C(=O)N1CCCC[C@H]1C(=O)N[C@H](C(=O)N[C@H](C(=O)N[C@@H](CCCNC(=N)N)C(=O)N[C@H](C(=O)O)C(C)(C)C)[C@@H](C)O)C(C)(C)S (Ac-C[dR]RR[2Nal][Bta][Pip][Pen]TR[Tle]-OH)
IC50 [7]: 20 nM
Drug uptake [8]: 61%
half-life at 100 µM [9]: > 24 h

C[C@@H](O)[C@H](NC(=O)[C@@H](NC(=O)[C@@H](NC(=O)[C@H](Cc1csc2ccccc12)NC(=O)[C@H](Cc1ccc2ccccc2c1)NC(=O)[C@H](CCCNC(=N)N)NC(=O)[C@H](CCCNC(=N)N)NC(=O)[C@@H](CCCNC(=N)N)NC(=O)[C@H](CS)NC(=O)COCCOCCNC(=O)c1ccc2c(c1)C(=O)OC21c2ccc(O)cc2Oc2cc(O)ccc21)C(C)(C)S)C(C)(C)C)C(=O)N[C@@H](CCCNC(=N)N)C(=O)N[C@H](C(=O)O)C(C)(C)C
Kd [10]: 330 nM
Kd [11]: 560 nM
Kd [12]: 2820 nM
Ratio [13]: 6.7
Ratio [14]: 11.4
Kd [15]: 49 nM

CC(C)(CO)c1cc2cc(NC(=O)C3(c4ccc5c(c4)OC(F)(F)O5)CC3)c(F)cc2n1C[C@@H](O)CO
Activity [16]: Active

CC(=O)N[C@H]1CSSC(C)(C)[C@@H](C(=O)N[C@H](C(=O)N[C@H](C(=O)N[C@@H](CCCNC(=N)N)C(=O)N[C@H](C(=O)O)C(C)(C)C)[C@@H](C)O)C(C)(C)C)NC(=O)[C@H](Cc2csc3ccccc23)NC(=O)[C@H](Cc2ccc3ccccc3c2)NC(=O)[C@H](CCCNC(=N)N)NC(=O)[C@H](CCCNC(=N)N)NC(=O)[C@@H](CCCNC(=N)N)NC1=O (Ac-C[dR]RR[2Nal][Bta][Pen][Tle]TR[Tle]-OH; disulfide 1-7)
inhibition [17]: inactive
